Compound activity: PubChem, several laboratories
Compounds with a hit are over-represented: about 2.2% of the library has one in this group of screens.
FLuc inh counter: counter-screen for luciferase assay inhibitors: firefly luciferase inhibition; P08659; ATPLite firefly luciferase biochemical luminescence, 10 min; inhibition, % at 10 µM; 1.5% of 200,000 active;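 active means inhibition above about 50% when tested at 10 µM, limit read from the data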
Target sequence (P08659 whole entry, looked up): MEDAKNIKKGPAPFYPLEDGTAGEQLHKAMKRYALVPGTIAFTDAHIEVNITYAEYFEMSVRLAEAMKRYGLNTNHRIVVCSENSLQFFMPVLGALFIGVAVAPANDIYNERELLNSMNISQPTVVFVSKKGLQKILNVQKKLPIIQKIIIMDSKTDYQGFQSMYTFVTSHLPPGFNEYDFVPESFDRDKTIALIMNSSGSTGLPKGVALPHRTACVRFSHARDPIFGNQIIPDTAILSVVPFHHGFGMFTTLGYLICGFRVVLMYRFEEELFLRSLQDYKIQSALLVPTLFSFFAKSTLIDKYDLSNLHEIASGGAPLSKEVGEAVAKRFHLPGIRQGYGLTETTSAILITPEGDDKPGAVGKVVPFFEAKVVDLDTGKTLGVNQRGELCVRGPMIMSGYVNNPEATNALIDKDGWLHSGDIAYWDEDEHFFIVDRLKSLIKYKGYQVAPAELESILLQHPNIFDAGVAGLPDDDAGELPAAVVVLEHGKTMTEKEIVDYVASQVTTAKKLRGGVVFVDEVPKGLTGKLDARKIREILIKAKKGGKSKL
TRAIL sens C8: sensitizes caspase-8 expressing cells to TRAIL | NB7+C8 cells + TRAIL, ATPlite viability luminescence | AID 624354 | inhibition (viability loss, TRAIL sensitization), % at 10 µM | 1% of 360,000 active;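 active means compounds causing at least 50% loss of cell viability in the single-dose screen, relative to plate controls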
PPC-1+TRAIL kill: PPC-1 cancer cell killing with TRAIL present | PPC-1 cells + TRAIL, ATPLite viability luminescence | cell killing (% activity), % at 4 µM or 5 µM | 0.41% of 220,000 active | AID 1443;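 active means cell killing above 50% in the first pass at 4 µM, then a duplicate retest at 5 µM averaging 50% or more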;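 further: plate controls were cells with TRAIL plus DMSO for no effect and medium-only wells lacking cells for full effect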
NF-kB expr up: raises NF-kB expression in human neuronal cells; 1.6% of 190,000 active; NF-kB reporter expression; stronger effect = higher value; AID 1239; fold change at 12.5 µM; in the data active means fold change above about 3.3
FLuc act counter: affects firefly luciferase, flagging false hits in luciferase stimulation screens. ATPlite luciferase biochemical, luminescence, 10 min; 0 = ATP-free wells, 1 = DMSO control. activation factor at 10 µM. 200,000 tested, under 10 active;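 active means luciferase activation factor, scaled between plate controls, of at least 2 with compound at 10 µM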
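Assay system: Luciferase/luciferin detection reagent, cell-free biochemical luciferase assay / Also added: ATP substrate / Schedule: 10 min at ambient temperature / Measured by: luminescence measurement of luciferase light output / Benchmarks: low control with PBS replacing ATP, high control enzyme plus ATP without compound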
APP 5'UTR act: activates APP 5'UTR luciferase reporter; SH-SY5Y APP 5'UTR luciferase reporter, luminescence; zero percent = DMSO vehicle wells; activation, % at 2 µM; 1% of 190,000 active;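 active means activation above a set limit, based on mean plus 3 SD of controls, cut at about 140% in these data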
* = called active by the depositor.

CCCCNC(=O)C1(C)CCCCN1C(=O)c1ccc(OC)c(C(F)(F)F)c1 (stereo not given) was read as TRAIL sens C8 0.
`Cc1cc(C(=O)COC(=O)C(C)NC(N)=O)c(C)n1Cc1ccco1` (stereo not given) gave FLuc inh counter 67*, TRAIL sens C8 -2, PPC-1+TRAIL kill 5, NF-kB expr up 1.6, FLuc act counter 0.3 and APP 5'UTR act 9.
For Nc1nn(-c2ccccc2)c(N)c1N=Nc1cccc(F)c1 the results were TRAIL sens C8 11 and PPC-1+TRAIL kill 11.
For CCc1nc2c(OCc3ccc(OC(F)F)cc3)cccn2c1N(C)C(=O)c1ccc(OC)cc1 the results were TRAIL sens C8 4.
CN(C)S(=O)(=O)c1ccc(-c2csc(N/N=C/c3ccc(O)cc3)n2)cc1 was read as TRAIL sens C8 85* and PPC-1+TRAIL kill -4.
For COc1ccc(C2=CCCCCC2)cc1OC the results were TRAIL sens C8 -4.
`COC(=O)c1ccc(-c2ccc(/C=N/N3C(=O)C4C5C=CC(C6CC56)C4C3=O)o2)cc1` (stereo not given) gave FLuc inh counter -3, TRAIL sens C8 11, PPC-1+TRAIL kill 55*, NF-kB expr up 1.4, FLuc act counter 1 and APP 5'UTR act 36.
O=C(NCCCn1ccnc1)c1cc(-c2cccs2)on1 was read as FLuc inh counter -1, TRAIL sens C8 4, PPC-1+TRAIL kill 11, NF-kB expr up 11*, FLuc act counter 1 and APP 5'UTR act 19.
`Oc1cccc2ccc(/C=C/c3ccccc3Br)nc12` gave TRAIL sens C8 34.
Cc1ccc(N=Cc2sc(O)c3ccccc23)c(C)c1 was read as FLuc inh counter -5, TRAIL sens C8 -18, PPC-1+TRAIL kill 6, NF-kB expr up 1.3, FLuc act counter 1 and APP 5'UTR act 12.
`Cc1cc2nc(-c3ccccc3O)[nH]c2cc1C` gave TRAIL sens C8 45.
CC(C)C1C(=O)N(Cc2cn(CC3CCCCC3)nn2)CCS(=O)(=O)N1Cc1ccc(-c2cccc(CO)c2)cc1 (stereo not given) was read as TRAIL sens C8 18.
Screening CCc1ccc(NC(=O)c2cc(C(C)C)on2)cc1 returned FLuc inh counter 30, TRAIL sens C8 25, PPC-1+TRAIL kill 7, NF-kB expr up 8*, FLuc act counter 0.7 and APP 5'UTR act 137*.
CC(C)(C)S(=O)N1Cc2cc(C(=O)N[C@@H]3CCN(Cc4ccccc4)C3)nc(-c3cccc(-c4cc5ccccc5o4)c3)c2[C@@H]1CCO (stereo not given in full) was read as TRAIL sens C8 6.
For O=C(Nc1ccc2c(c1)OCCO2)c1ccc(Cl)cc1Cl the results were TRAIL sens C8 72*.
For N/C(=N\OC(=O)COc1ccc(Br)cc1Cl)c1ccncc1 the results were FLuc inh counter 14, TRAIL sens C8 11, PPC-1+TRAIL kill 24, NF-kB expr up 4.4*, FLuc act counter 0.9 and APP 5'UTR act 140*.
For CN(C)c1ccc(-c2nc3ccccn3c2/N=C/c2ccc(Br)cc2)cc1 the results were FLuc inh counter 94*, TRAIL sens C8 53*, PPC-1+TRAIL kill 38, NF-kB expr up 1.8, FLuc act counter 0.1 and APP 5'UTR act 158*.
`Nc1nc(CSc2ncn(-c3ccccc3)n2)cs1` gave FLuc inh counter 16, TRAIL sens C8 -8, PPC-1+TRAIL kill 1, NF-kB expr up 2.8, FLuc act counter 0.8 and APP 5'UTR act 107.
Screening CC1CCc2c(C(=O)Nc3nccs3)csc2C1 (stereo not given) returned FLuc inh counter 12, TRAIL sens C8 -1, PPC-1+TRAIL kill 15, NF-kB expr up 4.1*, FLuc act counter 0.9 and APP 5'UTR act 60.
`COc1ccc(NC(=O)Nc2nc3c(s2)CCCC3)cc1` gave FLuc inh counter 25, TRAIL sens C8 27, PPC-1+TRAIL kill 12, NF-kB expr up 4.9*, FLuc act counter 0.8 and APP 5'UTR act 150*.
`N#Cc1cnc2nc1NCCCCCCC2` gave TRAIL sens C8 -10.
Screening COc1ccc(CCN2C(=O)COc3ccccc3C2C(=O)NC(C)(C)C)cc1OC (stereo not given) returned TRAIL sens C8 -13.
Screening Cc1cccc(OCCN2C(=O)C(=O)c3cc(C)ccc32)c1 returned FLuc inh counter 10, TRAIL sens C8 4, NF-kB expr up 3.8*, FLuc act counter 0.9 and APP 5'UTR act -93.
`Cc1ccc(C(=O)Nc2nc(=O)n(C(=O)CC(C)C)s2)cc1` gave FLuc inh counter 5, TRAIL sens C8 -10, PPC-1+TRAIL kill 13, NF-kB expr up 1 and FLuc act counter 0.9.
Screening O=C(c1ccncc1)N1CCN(c2cc(-c3ccccc3)nc3cc(-c4cccc(Cl)c4)nn23)CC1 returned TRAIL sens C8 70*.
O=C(Nc1ccc2c(c1)OCO2)c1cc(Cl)ccn1 was read as TRAIL sens C8 29.
Screening O=C(O)c1ccc(Nc2nc(-c3ccccc3)cs2)cc1 returned FLuc inh counter 8, TRAIL sens C8 5, PPC-1+TRAIL kill -4, NF-kB expr up 4.7*, FLuc act counter 0.9 and APP 5'UTR act 126.
`O=C(CSc1ncn(-c2ccccc2)n1)c1cccs1` gave FLuc inh counter 10, TRAIL sens C8 -5, PPC-1+TRAIL kill 6, NF-kB expr up 3.5*, FLuc act counter 0.9 and APP 5'UTR act 102.
`C/C(=N/NC(=O)c1ccoc1C)c1ccc(N2CCOCC2)cc1` gave FLuc inh counter 4, TRAIL sens C8 4, PPC-1+TRAIL kill 19, NF-kB expr up 1.8, FLuc act counter 1 and APP 5'UTR act 202*.
O=C(Nc1ccc2ccccc2c1)C(c1ccc(C(F)(F)F)cc1)n1c(=O)c(-c2cc3ccccc3[nH]2)nc2ccccc21 (stereo not given) was read as TRAIL sens C8 -8.
For CC(=O)Nc1cc(-c2ccncc2)cn2c(-c3ccccc3)cnc12 the results were TRAIL sens C8 8.
CCN(CC)C(=O)C1=C(C)N(Cc2ccc(C(C)(C)C)cc2)C(=O)C(CC(=O)NCCCN(C)C)C1 (stereo not given) was read as TRAIL sens C8 -4.
Cc1ccc(N=Cc2c(C)[nH]n(-c3nc4ccccc4[nH]3)c2=O)cc1 was read as FLuc inh counter 79*, TRAIL sens C8 89*, PPC-1+TRAIL kill 79*, NF-kB expr up 0.86, FLuc act counter 0.2 and APP 5'UTR act 23.
CCCc1c(C(=O)N/N=C/C(C)=C/c2ccccc2)nnn1-c1nonc1N was read as TRAIL sens C8 26.
For COc1ccc(NC(=O)c2cc(C3CCCCN3S(=O)(=O)c3ccc(F)cc3F)on2)c(C)c1 (stereo not given) the results were TRAIL sens C8 11.
